Results as given in ChEMBL document CHEMBL3227981, “Studies on biologically active nucleosides and nucleotides. 5. Synthesis and antitumor activity of some 2,2'-anhydro-1-(3',5'-di-O-acyl-beta-D-arabinofuranosyl)cytosine salts and 2,2'-anhydro-1-(3'-O-acyl-beta-D-arabinofuranoxyl)cytosine 5'-phosphates” (J Med Chem, 1979).

How the values were obtained:
[1] = tested on: L1210; assay: Antitumor activity against mouse L1210 cells allografted in BDF1 mouse assessed as increase of host life span at 6.25 mg/kg, ip qd for 5 days; assay type: functional; details: route intraperitoneal
Outline: (§1)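 BDF1 mice were given 1×10^5 L1210 cells ip. Compound was dissolved or suspended in 0.9% NaCl with 0.1% HCO-60 and given ip daily for 5 days, starting 24 h after inoculation. Groups had 6–10 mice. ILS = (T/C − 1) × 100, from mean survival time of treated versus control mice, observed over 60 days.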

[2] = tested on: L1210; assay: Antitumor activity against mouse L1210 cells allografted in BDF1 mouse assessed as increase of host life span at 25 mg/kg, ip qd for 5 days; assay type: functional; details: route intraperitoneal; outline: as §1
[3] = tested on: L1210; assay: Antitumor activity against mouse L1210 cells allografted in BDF1 mouse assessed as increase of host life span at 100 mg/kg, ip qd for 5 days; assay type: functional; details: route intraperitoneal; outline: as §1
[4] = tested on: L1210; assay: Antitumor activity against mouse L1210 cells allografted in BDF1 mouse assessed as increase of host life span at 100 mg/kg, po qd for 5 days; assay type: functional
Outline: (§2)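 L1210 cells (1×10^5) were implanted ip in BDF1 mice. Oral dosing began 24 h later and ran once daily for 5 days, with compound in 0.9% saline containing 0.1% HCO-60 as solution or suspension. Six to ten mice per group. Percent ILS was (T/C − 1) × 100 on mean survival time, with a 30-day observation period.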

[5] = tested on: L1210; assay: Antitumor activity against mouse L1210 cells allografted in BDF1 mouse assessed as increase of host life span at 200 mg/kg, po qd for 5 days; assay type: functional; outline: as §2
[6] = Toxicity in ip dosed ICR mouse up to 3 weeks; assay type: organism-based; details: in vivo
Outline: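 Maximum tolerated dose was set from a single ip injection into three female ICR mice weighing 20–21 g, followed by 3 weeks of observation.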

Compound `CC(C)(C)c1ccc(C(=O)OC[C@H]2O[C@@H]3[C@H](Oc4nc(=N)ccn43)[C@@H]2OC(=O)c2ccc(C(C)(C)C)cc2)cc1.Cl` has an Activity [1] of 26.7%, an Activity [2] of 84% and an Activity [3] of 116.7%. It also gave an Activity [4] of 22.7%, an Activity [5] of 26.7% and an MTD at 504 h [6] of 300 mg/kg.
